Results reported in ChEMBL document CHEMBL1137183, “4-Aryl-3-(mercapto)quinolin-2-ones: novel maxi-K channel opening relaxants of corporal smooth muscle” (Bioorg Med Chem Lett, 2004).
≈ marks a conversion by molar mass, not a printed value.

Assays:
[1] = Solubility was determined; assay type: physicochemical
Procedure, shortened: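 Aqueous solubility measured in HPLC-grade water by a UV absorptivity method, reported in mg/mL.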

[2] = Effect on maxi-K mediated outward current in xenopus laevis oocytes at 20 uM; assay type: functional, Xenopus sp., Oocyte
Procedure, shortened: (§1)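 Two-electrode voltage clamp of whole-cell outward K+ current in Xenopus laevis oocytes expressing cloned hSlo maxi-K channels. Single drug concentration per line. Current is the iberiotoxin-sensitive fraction, tested in at least five oocytes. Value is the average current as a percentage of drug-free control (100%).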

Oryctolagus cuniculus = species on record: Oryctolagus cuniculus; test: Percentage inhibition by the compound in isolated rabbit corpus cavernosum at 10 uM; assay type: functional
Procedure, shortened: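 New Zealand white rabbits (3.4–3.7 kg) euthanized by pentobarbital overdose. Corpus cavernosum strips, 3–5 mm, cut after removal of the tunica and held in modified Krebs-Henseleit bicarbonate buffer at 37 °C. Isometric force recorded. Strips pre-contracted with phenylephrine 3 μM to a steady force, then compound added. Result is % inhibition of force relative to vehicle control; n given per value.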

[3] = Effect on maxi-K mediated outward current in xenopus laevis oocytes at 5 uM; assay type: functional, Xenopus sp., Oocyte; procedure, shortened: as §1
Oocyte = test: Effect on maxi-K mediated outward current in xenopus laevis oocytes at 20 uM; In soluble; assay type: functional, cell-based; details: Xenopus sp.; procedure, shortened: as §1

solubility [1] [µg/mL]	Structure (SMILES)	hSlo current [2] [%]	Inhibition (Oryctolagus cuniculus) [%]	hSlo current [3] [%]	hSlo current (Oocyte)
3 (≈ 8.07 µM)	Oc1ccc(Cl)cc1-c1c(S)c(O)nc2ccc(C(F)(F)F)cc12	197	–	–	–
190 (≈ 426 µM)	OCC(O)CSc1c(O)nc2ccc(C(F)(F)F)cc2c1-c1cc(Cl)ccc1O (centres undefined)	246	31	–	–
4 (≈ 9.62 µM)	OCCSc1c(O)nc2ccc(C(F)(F)F)cc2c1-c1cc(Cl)ccc1O	348	43	–	–
< 1	CC(C)(C)Sc1c(O)nc2ccc(C(F)(F)F)cc2c1-c1cc(Cl)ccc1O	–	–	73	Insoluble
3 (≈ 6.98 µM)	OCCCSc1c(O)nc2ccc(C(F)(F)F)cc2c1-c1cc(Cl)ccc1O	242	23	–	–
< 1	CSc1c(O)nc2ccc(C(F)(F)F)cc2c1-c1cc(Cl)ccc1O	231	22	–	–
–	O=c1[nH]c2cc(C(F)(F)F)ccc2n1-c1cc(Cl)ccc1O	132	31	–	–
